Measurements pooled from the literature.
Protocols differ between the studies behind these lines.
Cell line: SW-620

SMILES	assay	setting	quantity	value
O=C(/C=C/c1ccc2c(=O)n(Cc3ccccc3F)cnc2c1)NO	cell growth or viability, SRB	48 h	IC50	1770 nM
CC(C)n1c(/C=C/C(O)CC(O)CC(=O)O)c(-c2ccc(F)cc2)c2ccccc21 (centres unmarked)	cell growth or viability, SRB	72 h	IC50	0.49 µg/mL
O=C(/C=C/c1ccc2c(=O)n(CCCl)cnc2c1)NO	cell growth or viability, SRB	48 h	IC50	5640 nM
S=C([S][Au-][P+](CCCCCC[P+]([Au-][S]C(=S)n1cccn1)(c1ccccc1)c1ccccc1)(c1ccccc1)c1ccccc1)n1cccn1	cell growth or viability		GI50	4490 nM
COc1ccc(C(=O)/C=C/c2c(F)cccc2Cl)cc1S(N)(=O)=O	cell growth or viability, SRB	48 h	GI50	3600 nM
COc1cccc2c1C(=O)c1c(O)c3c(c(O)c1C2=O)C[C@@](O)(C(=O)CO)C[C@@H]3O[C@H]1C[C@H](N)[C@H](O)[C@H](C)O1	cell growth or viability, MTT	48 h	IC50	2.57 µg/mL
COc1ccc(C(=O)/C=C/c2cccc(Cl)c2Cl)cc1S(N)(=O)=O	cell growth or viability, SRB	48 h	GI50	1600 nM
Cc1ccc(Cn2cnc3ccc(/C=C/C(=O)NO)cc3c2=O)cc1	cell growth or viability, SRB	48 h	IC50	1430 nM
CC[C@H](C)C(=O)O[C@H]1C[C@@H](C)C=C2C=C[C@H](C)[C@H](CC[C@@H]3C[C@@H](O)CC(=O)O3)[C@H]21	cell growth or viability, SRB	72 h	IC50	0.03 µg/mL
O=C(/C=C/c1ccc2c(=O)n(Cc3ccc(F)cc3)cnc2c1)NO	cell growth or viability, SRB	48 h	IC50	1030 nM
COc1ccc(C(=O)/C=C/c2ccc3ccccc3c2)cc1S(N)(=O)=O	cell growth or viability, SRB	48 h	GI50	1800 nM
COc1cc(Nc2nccc(-c3cnn4nc(OC)ccc34)n2)cc(C(F)(F)F)c1	cell growth or viability, ATP luminescence		IC50	160 nM
CC(=O)Nc1cccc(-n2c(=O)n(C3CC3)c(=O)c3c(Nc4ccc(I)cc4F)n(C)c(=O)c(C)c32)c1	cell growth or viability, resazurin	780 pM, 72 h	viability	71.7%
COc1ccc(C(=O)/C=C/c2ccccc2Br)cc1S(N)(=O)=O	cell growth or viability, SRB	48 h	GI50	1800 nM
O=C(/C=C/c1ccc2c(=O)n(CCO)cnc2c1)NO	cell growth or viability, SRB	48 h	IC50	3680 nM
COc1ccc(C(=O)/C=C/c2cccnc2)cc1S(N)(=O)=O	cell growth or viability, SRB	10 µM	inhibition	87%
Cn1cc(-c2ccc(-c3cncc(Cl)c3N3CCC4(CCNC4=O)CC3)cc2)cn1	colony formation	14 days, 3D culture	GI50	140 nM
